Measured values published in ChEMBL document CHEMBL1126069, “Synthesis of high affinity fluorine-substituted ligands for the androgen receptor. Potential agents for imaging prostatic cancer by positron emission tomography” (J Med Chem, 1992).

Legend:
[1] = target: T1, Progesterone receptor (Rattus norvegicus) (UniProt Q63449); experiment: Displacement of [3H]R5020 from rat progesterone receptor(PgR)
T1 sequence (whole entry): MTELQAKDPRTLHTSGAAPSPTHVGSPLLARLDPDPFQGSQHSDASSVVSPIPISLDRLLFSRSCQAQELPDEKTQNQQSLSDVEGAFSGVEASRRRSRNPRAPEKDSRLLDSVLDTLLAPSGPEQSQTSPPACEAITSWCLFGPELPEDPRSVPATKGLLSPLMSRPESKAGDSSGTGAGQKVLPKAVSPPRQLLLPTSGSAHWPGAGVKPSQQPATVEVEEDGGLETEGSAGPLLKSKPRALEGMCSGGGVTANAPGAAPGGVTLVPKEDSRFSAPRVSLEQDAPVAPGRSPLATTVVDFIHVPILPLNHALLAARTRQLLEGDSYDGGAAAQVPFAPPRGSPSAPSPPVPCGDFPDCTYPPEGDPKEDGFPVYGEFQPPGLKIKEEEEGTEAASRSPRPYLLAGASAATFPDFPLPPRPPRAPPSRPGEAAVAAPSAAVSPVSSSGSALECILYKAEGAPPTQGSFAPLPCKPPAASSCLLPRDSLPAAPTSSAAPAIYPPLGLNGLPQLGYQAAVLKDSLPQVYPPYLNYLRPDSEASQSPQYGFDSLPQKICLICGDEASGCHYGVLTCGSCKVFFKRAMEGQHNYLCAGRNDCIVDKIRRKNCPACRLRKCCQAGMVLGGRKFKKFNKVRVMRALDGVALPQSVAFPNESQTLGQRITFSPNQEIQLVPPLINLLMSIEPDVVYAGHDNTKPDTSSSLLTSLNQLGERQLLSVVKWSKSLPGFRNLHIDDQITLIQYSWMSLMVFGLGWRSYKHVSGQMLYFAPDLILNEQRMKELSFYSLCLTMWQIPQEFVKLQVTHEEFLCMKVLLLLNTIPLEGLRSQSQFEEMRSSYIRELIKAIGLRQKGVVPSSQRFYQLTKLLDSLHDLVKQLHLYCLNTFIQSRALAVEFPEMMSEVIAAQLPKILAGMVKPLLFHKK
How it was run: (§1)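 Competitive radiometric binding assay giving relative binding affinities. The reference standards were R5020 for rat PgR, aldosterone for rat MR and estradiol for human SBP.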

[2] = target: T2, Mineralocorticoid receptor (Rattus norvegicus) (UniProt P22199); experiment: Displacement of [3H]aldosterone from rat Mineralocorticoid receptor; how it was run: as §1
T2 sequence (whole entry): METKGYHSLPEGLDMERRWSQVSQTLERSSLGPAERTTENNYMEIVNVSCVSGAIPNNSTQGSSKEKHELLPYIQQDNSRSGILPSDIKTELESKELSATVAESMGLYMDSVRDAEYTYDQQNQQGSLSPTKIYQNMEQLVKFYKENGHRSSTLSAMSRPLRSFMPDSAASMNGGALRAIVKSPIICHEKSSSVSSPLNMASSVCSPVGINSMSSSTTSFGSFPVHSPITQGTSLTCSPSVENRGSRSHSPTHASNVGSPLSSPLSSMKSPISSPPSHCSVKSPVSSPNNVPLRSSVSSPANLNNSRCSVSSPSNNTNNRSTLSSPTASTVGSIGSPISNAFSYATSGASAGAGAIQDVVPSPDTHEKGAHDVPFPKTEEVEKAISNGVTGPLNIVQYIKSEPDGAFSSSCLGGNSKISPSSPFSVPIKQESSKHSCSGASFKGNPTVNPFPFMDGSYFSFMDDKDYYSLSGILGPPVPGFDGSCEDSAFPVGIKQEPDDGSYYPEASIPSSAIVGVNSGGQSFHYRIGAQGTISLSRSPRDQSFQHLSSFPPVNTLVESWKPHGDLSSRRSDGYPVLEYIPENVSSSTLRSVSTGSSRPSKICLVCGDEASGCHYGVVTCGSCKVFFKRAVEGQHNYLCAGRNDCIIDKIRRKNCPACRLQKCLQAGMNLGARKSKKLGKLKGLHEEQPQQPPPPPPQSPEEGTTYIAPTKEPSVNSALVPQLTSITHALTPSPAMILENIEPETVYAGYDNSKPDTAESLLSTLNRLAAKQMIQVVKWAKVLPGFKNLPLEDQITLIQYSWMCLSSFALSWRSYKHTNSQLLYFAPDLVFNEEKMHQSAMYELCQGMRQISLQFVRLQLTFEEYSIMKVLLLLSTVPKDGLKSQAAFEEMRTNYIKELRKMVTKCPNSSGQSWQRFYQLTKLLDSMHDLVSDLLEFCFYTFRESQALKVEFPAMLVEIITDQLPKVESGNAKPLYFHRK

[3] = target: T3, Sex hormone-binding globulin (Homo sapiens) (UniProt P04278); experiment: Displacement of [3H]estradiol from human Sex steroid binding protein (SBP); how it was run: as §1
T3 sequence (whole entry): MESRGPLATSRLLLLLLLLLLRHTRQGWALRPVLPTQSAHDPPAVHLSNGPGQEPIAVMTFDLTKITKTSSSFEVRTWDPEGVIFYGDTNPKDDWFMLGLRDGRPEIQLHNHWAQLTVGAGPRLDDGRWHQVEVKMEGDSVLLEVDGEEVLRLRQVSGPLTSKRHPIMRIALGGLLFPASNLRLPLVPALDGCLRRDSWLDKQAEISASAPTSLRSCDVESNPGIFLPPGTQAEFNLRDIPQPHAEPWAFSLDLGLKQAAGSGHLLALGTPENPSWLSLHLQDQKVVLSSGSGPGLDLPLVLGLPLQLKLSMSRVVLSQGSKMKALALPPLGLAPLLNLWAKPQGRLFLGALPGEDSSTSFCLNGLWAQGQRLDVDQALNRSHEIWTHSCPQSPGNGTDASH

[4] = species on record: Rattus norvegicus; experiment: Relative affinity for rat androgen receptor(AR) and mineralocorticoid receptor(MR)
How it was run: (§2)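 Each ratio is AR relative binding affinity divided by the RBA for PgR, MR or SBP. The AR source was ventral prostate cytosol from mature male Holtzman rats orchidectomized 24 h before. Cytosol was preincubated with triamcinolone acetonide to block PgR and corticosteroid receptors. [3H]R1881 served as tracer, incubated 18 h at 0 °C. Free ligand was removed with dextran-coated charcoal, 15 min at 0 °C. AR RBA is on a percent scale versus R1881.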

[5] = Relative affinity for rat androgen receptor(AR) and human Sex steroid binding protein (SBP); how it was run: as §2
[6] = species on record: Rattus norvegicus; experiment: Relative affinity for rat androgen receptor(AR) and progesterone receptor(PgR); how it was run: as §2

Structure (SMILES) | relative binding affinity (RBA) [1] | relative binding affinity (RBA) [2] | relative binding affinity (RBA) [3] | RBA ratio [4] | RBA ratio [5] | RBA ratio [6]
C[C@]12CC[C@H]3[C@@H](CCC4=CC(=O)CC[C@@H]43)[C@@H]1CC[C@@H]2O | 3.1 | 2 | 29.9 |  |  | 
C[C@@H]1CC2=CC(=O)CC[C@@H]2C2CC[C@@]3(C)C(C[C@@H](F)[C@@H]3O)C21 (some centres not stated) | 5.7 | 0.21 | 4.01 | 104 | 5.5 | 3.8
C[C@@H]1CC2=CC(=O)CC[C@@H]2C2CC[C@@]3(C)C(C[C@@H](F)[C@]3(C)O)C21 (some centres not stated) | 14.4 | 0.37 | 3.1 | 101 | 12 | 2.6
C[C@@H]1CC2=CC(=O)CC[C@@H]2C2CC[C@@]3(C)C(CC[C@@]3(O)CF)C21 (some centres not stated) | 10.3 | 0.86 | 3 | 61.9 | 17.7 | 5.2
C[C@@H]1CC2=CC(=O)CC[C@@H]2C2CC[C@@]3(C)C(C[C@H](F)[C@@H]3O)C21 (some centres not stated) | 1.6 | 0.05 | 3.75 | 730 | 9.7 | 23.4
C[C@]12CC[C@H]3[C@@H](CCC4=CC(=O)CC[C@@]43C)[C@@H]1CC[C@@H]2O | 0.09 | 4.19 | 417 |  |  | 
C[C@@H]1CC2=CC(=O)CC[C@@H]2C2CC[C@@]3(C)C(CC[C@@H]3O)C21 (some centres not stated) | 3.7 | 0.74 | 28.7 | 210 | 5.4 | 42.1
C[C@]1(O)CC[C@H]2[C@@H]3CCC4=CC(=O)CCC4=C3C=C[C@@]21C | 43.7 | 25.4 | 4 | 3.9 | 25 | 2.3
C[C@]12CC[C@H]3[C@@H](CCC4CC(=O)CC[C@@]43C)[C@@H]1C[C@@H](F)[C@@H]2O (some centres not stated) | 0.07 | 0.05 | 228 | 75.5 | 0.02 | 56.1
C[C@]12CC[C@H]3[C@@H](CCC4CC(=O)CC[C@@]43C)[C@@H]1C[C@H](F)[C@@H]2O (some centres not stated) | 0.12 | 0.06 | 385 | 689 | 0.16 | 356
C[C@@H]1CC2=CC(=O)CC[C@@H]2C2CC[C@@]3(C)C(CC[C@]3(C)O)C21 (some centres not stated) | 20.4 | 5.7 | 19 | 20.7 | 6.2 | 5.8
C[C@]12C=CC3=C4CCC(=O)C=C4CCC3C1CC[C@@]2(O)CF (some centres not stated) | 10.5 | 4.5 | 2.2 | 4.2 | 8.5 | 1.8
C[C@@H]1CC2=CC(=O)CC[C@@H]2C2CC[C@@]3(C)C(C[C@H](F)[C@]3(C)O)C21 (some centres not stated) | 3 | 0.08 | 1.3 | 385 | 23.7 | 10.3
